Calls of active or inactive are those of the source. No cut-off for these calls is given here.
How the values were obtained:
[1] = biological target: Ephrin type-A receptor 4 (Homo sapiens) (UniProt P54764); experiment: Inhibition of N-terminal His6-tagged recombinant human EphA4 (601 to 892 residues) expressed in baculovirus infected Sf21 cells at 3 uM by filter binding assay relative to control
[2] = biological target: MAP kinase-interacting serine/threonine-protein kinase 2 (Homo sapiens) (UniProt Q9HBH9); experiment: Inhibition of N-terminal 6His-tagged recombinant human full-length Mnk2 expressed in baculovirus infected Sf21 cells at 3 uM by filter binding assay relative to control
Summary of the method: (§1)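 Outsourced single-concentration screen in a commercial panel of 233 protein kinases, run as radiometric filter-binding activity assays. Test agent was tested at 0.3 or 3 µmol/L, as given in each line, from a 10 mmol/L DMSO stock. Activity is expressed as percent inhibition relative to control.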

[3] = biological target: Insulin receptor (Mus musculus) (UniProt P15208); settings: CD-1, dose 30.0 mg/kg, route po, time 21.0 day
MHH-ES-1 = experiment: Antiproliferative activity against human MHH-ES-1 cells assessed as reduction in cell viability after 72 hrs by CellTiter-Glo assay; type: functional, cell-based; settings: MHH-ES-1, 72 h
Summary of the method: (§2)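 Cells seeded in 96-well plates, left overnight at 37°C, then exposed to a range of test concentrations for 72 h. Viability read by CellTiter-Glo luminescence; IC50 from four-parameter curve fit. Lines kept at 37°C, 5% CO2, in recommended growth medium.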

Rattus norvegicus = species on record: Rattus norvegicus; experiment: Inhibition of recombinant rat AMPK at 0.3 uM by filter binding assay relative to control
MCF7 = experiment: Induction of cell cycle arrest in human MCF7 cells assessed as effect on sub-2N-DNA content at 0.03 to 10 uM incubated for 24 to 48 hrs by propidium iodide staining based flow cytometric analysis; type: functional; settings: dose 0.03-10 µM, time lower 24.0 hrs, time upper […]
Summary of the method: (§3)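 COLO 205, MCF-7 or NCI-H929 cells seeded in 96-well plates overnight at 37°C, then exposed to DMSO or increasing compound concentrations for 24 or 48 h. Fixed and stained with propidium iodide (Vindelov method), then analysed by flow cytometry for sub-G1, G1, S and G2-M fractions. Experiment repeated twice.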

[4] = biological target: Insulin receptor-related protein (Homo sapiens, UniProt P14616); experiment: Inhibition of N-terminal 6His-tagged recombinant human IRR (944 to 1266 residues) expressed in baculovirus infected Sf21 cells by filter binding assay
Aurora kinase B = Aurora kinase B (Homo sapiens, UniProt Q96GD4); experiment: Inhibition of Aurora B (unknown origin)
[5] = Inhibition of […] N-terminal 6His-tagged full length human P110delta/full length human p85beta expressed in baculovirus infected Sf21 cells at 3 uM by filter binding assay relative to control; settings: condition cancer
[6] = Antiproliferative activity against human SK-ES cells assessed as reduction in cell viability after 72 hrs by CellTiter-Glo assay; type: functional, cell-based; summary of the method: as §2
[7] = In vivo inhibition of IGF1R in mouse NIH-3T3/LISN cells implanted in IGF1-stimulated nu/nu CD-1 mouse assessed as reduction in IGF1R phosphorylation at 10 mg/kg, po pretreated for 4 hrs followed by IGF1 stimulation and measured after 10 min by […] relative to control; type: functional; settings: 4.167 h, time 250 min
Summary of the method: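 Female nu/nu CD-1 mice, three per group, bearing ~500 mm3 tumors, given one oral dose of compound or vehicle. At 4 h, 10 µg hIGF-I i.v. via tail vein; saline controls. Tumor and blood taken 10 min later. Tumor lysates in RIPA captured on anti-IGF-IR plates and probed with europium anti-phosphotyrosine. Phospho/total IGF-IR expressed as % of ligand-stimulated control. Blood levels by LC-MS/MS.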

[8] = Toxicity in nu/nu CD-1 mouse xenografted with human BXPC-3 cells assessed as reduction in body weight at 30 mg/kg, po for 21 days relative to control; type: organism-based; settings: in vivo, 504 h, time 21 day
SK-OV-3 = experiment: Antiproliferative activity against human SK-OV-3 cells assessed as reduction in cell viability after 72 hrs by CellTiter-Glo assay; type: functional, cell-based; settings: SK-OV-3, 72 h; summary of the method: as §2
[9] = biological target: Vascular endothelial growth factor receptor 2 (Homo sapiens, UniProt P35968); experiment: Inhibition of VEGFR2 (unknown origin)
[10] = biological target: Serine/threonine-protein kinase PLK3 (Homo sapiens) (UniProt Q9H4B4); experiment: Inhibition of N-terminal His6-tagged recombinant human Plk3 (19 to 301 residues) expressed in baculovirus infected Sf21 cells at 0.3 uM by filter binding assay relative to control
[11] = biological target: 3-phosphoinositide-dependent protein kinase 1 (Homo sapiens, UniProt O15530); experiment: Inhibition of PDK1 (unknown origin)
[12] = Cytotoxicity against human PREC cells assessed as reduction in cell viability after 72 hrs by CellTiter-Glo assay; type: toxicity, cell-based; summary of the method: as §2
HN5 = experiment: Antiproliferative activity against human HN5 cells assessed as reduction in cell viability after 72 hrs by CellTiter-Glo assay; type: functional, cell-based; settings: HN5, 72 h; summary of the method: as §2
NCI-H929 = experiment: Induction of cell cycle arrest in human NCI-H929 cells assessed as cells accumulation at S phase at 1 umol/L incubated for 48 hrs by propidium iodide staining based flow cytometric analysis (reference value: 15%); type: functional; settings: dose 1 µmol/L, at 1 µM; summary of the method: as §3
[13] = biological target: Insulin receptor (Mus musculus) (UniProt P15208); settings: CD-1, dose 30.0 mg/kg, route po, time 21.0 day; remark: listed apart in the source
HT-29 = experiment: Antitumor activity against human HT-29 cells xenografted in nu/nu CD-1 mouse assessed as reduction in tumor growth at 30 mg/kg, po for 21 days relative to control; type: functional; settings: HT-29, 504 h, time 21 day, read-out: TGI
Summary of the method: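 Exponentially growing cells implanted s.c. in the right flank of 8–10-wk-old female athymic nu/nu CD-1 mice. At 150–200 mm3, block-randomized by tumor size into groups of eight. Oral dosing once or twice daily for 21 d; vehicle 20% sulfobutylether-β-cyclodextrin, pH 3.5. Calipers twice weekly; volume = length×width²/2. Growth inhibition = 100×[1 − treated growth/vehicle growth].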

[14] = biological target: Serine/threonine-protein kinase TAO2 (Homo sapiens) (UniProt Q9UL54); experiment: Inhibition of N-terminal 6His-tagged recombinant human TAO2 expressed in Sf21 cells at 3 uM by filter binding assay relative to control; summary of the method: as §1
[15] = biological target: Cytoplasmic tyrosine-protein kinase BMX (Homo sapiens, UniProt P51813); experiment: Inhibition of N-terminal His6-tagged recombinant full-length human BMX expressed in baculovirus infected Sf21 cells by filter binding assay
[16] = Inhibition of mouse YAK3
[17] = biological target: Dual specificity mitogen-activated protein kinase kinase 7 (Homo sapiens) (UniProt O14733); experiment: Inhibition of N-terminal GST-tagged recombinant human MKK7beta (2 to end residues) expressed in Escherichia coli at 0.3 uM by filter binding assay relative to control; summary of the method: as §1
Focal adhesion kinase 1 = Focal adhesion kinase 1 (Homo sapiens, UniProt Q05397); experiment: Inhibition of N-terminal 6His-tagged recombinant human FAK (411 to 686 residues) expressed in baculovirus infected Sf21 cells by filter binding assay

Insulin receptor (Mus musculus), sequence (P15208 28-748 limits assumed): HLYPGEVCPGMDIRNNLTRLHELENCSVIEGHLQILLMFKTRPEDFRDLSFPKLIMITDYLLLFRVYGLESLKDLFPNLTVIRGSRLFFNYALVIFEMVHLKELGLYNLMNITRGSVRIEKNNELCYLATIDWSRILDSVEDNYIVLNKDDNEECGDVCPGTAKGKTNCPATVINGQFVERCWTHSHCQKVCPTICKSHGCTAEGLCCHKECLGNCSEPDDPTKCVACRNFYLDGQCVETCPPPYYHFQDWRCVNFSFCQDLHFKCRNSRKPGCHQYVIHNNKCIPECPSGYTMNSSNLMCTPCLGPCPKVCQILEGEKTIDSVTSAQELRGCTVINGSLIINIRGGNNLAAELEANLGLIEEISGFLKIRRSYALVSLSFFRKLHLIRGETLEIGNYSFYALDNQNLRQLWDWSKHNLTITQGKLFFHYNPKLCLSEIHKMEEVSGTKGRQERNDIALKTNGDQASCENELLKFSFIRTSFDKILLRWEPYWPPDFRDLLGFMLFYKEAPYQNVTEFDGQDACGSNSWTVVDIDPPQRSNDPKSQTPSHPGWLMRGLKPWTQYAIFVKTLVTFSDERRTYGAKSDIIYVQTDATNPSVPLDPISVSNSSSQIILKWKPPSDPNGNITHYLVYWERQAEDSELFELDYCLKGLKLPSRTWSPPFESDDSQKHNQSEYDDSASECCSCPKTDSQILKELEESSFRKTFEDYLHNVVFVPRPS
Insulin receptor (Mus musculus), sequence (P15208 753-1372 limits assumed): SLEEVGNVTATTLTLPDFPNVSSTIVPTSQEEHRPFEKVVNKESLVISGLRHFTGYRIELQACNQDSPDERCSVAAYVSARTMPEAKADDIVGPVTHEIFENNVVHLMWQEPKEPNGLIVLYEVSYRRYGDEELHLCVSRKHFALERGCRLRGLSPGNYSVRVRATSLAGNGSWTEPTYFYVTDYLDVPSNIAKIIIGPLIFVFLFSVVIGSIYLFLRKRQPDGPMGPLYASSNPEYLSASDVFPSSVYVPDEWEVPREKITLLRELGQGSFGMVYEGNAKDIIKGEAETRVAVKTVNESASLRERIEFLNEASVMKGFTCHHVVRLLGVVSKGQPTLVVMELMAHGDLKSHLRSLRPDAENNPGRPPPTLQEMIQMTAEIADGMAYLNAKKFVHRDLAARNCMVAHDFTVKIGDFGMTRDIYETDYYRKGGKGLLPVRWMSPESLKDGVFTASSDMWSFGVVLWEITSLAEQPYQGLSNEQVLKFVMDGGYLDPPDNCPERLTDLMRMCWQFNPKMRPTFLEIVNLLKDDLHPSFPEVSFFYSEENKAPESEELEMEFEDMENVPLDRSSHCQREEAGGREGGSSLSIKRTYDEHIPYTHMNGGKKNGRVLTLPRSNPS
Insulin receptor-related protein, sequence (P14616 27-742 limits assumed): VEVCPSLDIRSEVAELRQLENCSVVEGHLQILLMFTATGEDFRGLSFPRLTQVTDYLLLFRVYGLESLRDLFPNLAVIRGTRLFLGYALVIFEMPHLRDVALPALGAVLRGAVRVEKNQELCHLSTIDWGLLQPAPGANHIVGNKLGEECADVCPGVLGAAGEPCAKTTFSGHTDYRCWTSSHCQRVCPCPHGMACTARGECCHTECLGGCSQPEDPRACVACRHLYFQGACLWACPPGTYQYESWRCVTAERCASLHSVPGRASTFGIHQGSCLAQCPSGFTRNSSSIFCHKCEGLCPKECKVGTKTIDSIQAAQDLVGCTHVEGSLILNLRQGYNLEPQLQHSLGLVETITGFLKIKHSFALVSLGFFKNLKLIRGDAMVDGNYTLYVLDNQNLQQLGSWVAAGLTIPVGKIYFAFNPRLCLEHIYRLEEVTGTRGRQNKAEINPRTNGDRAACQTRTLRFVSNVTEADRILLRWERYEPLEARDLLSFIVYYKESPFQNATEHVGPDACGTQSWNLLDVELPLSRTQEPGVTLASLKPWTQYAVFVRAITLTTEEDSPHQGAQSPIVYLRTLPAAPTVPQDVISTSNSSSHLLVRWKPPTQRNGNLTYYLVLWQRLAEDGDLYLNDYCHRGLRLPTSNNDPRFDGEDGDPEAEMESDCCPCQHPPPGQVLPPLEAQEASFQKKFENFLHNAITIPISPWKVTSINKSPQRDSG
Insulin receptor-related protein, sequence (P14616 747-1297 limits assumed): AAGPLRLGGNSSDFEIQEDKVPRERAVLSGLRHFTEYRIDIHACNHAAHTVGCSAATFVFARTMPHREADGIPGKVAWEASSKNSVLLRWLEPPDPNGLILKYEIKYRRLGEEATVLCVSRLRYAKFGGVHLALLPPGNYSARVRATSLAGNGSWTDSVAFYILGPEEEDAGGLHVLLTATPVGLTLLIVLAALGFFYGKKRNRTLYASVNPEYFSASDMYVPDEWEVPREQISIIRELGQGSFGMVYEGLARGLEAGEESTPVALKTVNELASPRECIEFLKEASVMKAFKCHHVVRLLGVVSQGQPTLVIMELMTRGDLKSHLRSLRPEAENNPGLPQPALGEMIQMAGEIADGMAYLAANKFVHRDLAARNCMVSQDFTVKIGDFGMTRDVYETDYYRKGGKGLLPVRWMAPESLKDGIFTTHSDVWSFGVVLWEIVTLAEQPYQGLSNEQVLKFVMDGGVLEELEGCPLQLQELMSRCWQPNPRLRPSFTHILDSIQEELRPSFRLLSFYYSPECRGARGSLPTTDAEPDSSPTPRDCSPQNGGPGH
Vascular endothelial growth factor receptor 2, sequence (P35968 whole entry, the tested form may be a part): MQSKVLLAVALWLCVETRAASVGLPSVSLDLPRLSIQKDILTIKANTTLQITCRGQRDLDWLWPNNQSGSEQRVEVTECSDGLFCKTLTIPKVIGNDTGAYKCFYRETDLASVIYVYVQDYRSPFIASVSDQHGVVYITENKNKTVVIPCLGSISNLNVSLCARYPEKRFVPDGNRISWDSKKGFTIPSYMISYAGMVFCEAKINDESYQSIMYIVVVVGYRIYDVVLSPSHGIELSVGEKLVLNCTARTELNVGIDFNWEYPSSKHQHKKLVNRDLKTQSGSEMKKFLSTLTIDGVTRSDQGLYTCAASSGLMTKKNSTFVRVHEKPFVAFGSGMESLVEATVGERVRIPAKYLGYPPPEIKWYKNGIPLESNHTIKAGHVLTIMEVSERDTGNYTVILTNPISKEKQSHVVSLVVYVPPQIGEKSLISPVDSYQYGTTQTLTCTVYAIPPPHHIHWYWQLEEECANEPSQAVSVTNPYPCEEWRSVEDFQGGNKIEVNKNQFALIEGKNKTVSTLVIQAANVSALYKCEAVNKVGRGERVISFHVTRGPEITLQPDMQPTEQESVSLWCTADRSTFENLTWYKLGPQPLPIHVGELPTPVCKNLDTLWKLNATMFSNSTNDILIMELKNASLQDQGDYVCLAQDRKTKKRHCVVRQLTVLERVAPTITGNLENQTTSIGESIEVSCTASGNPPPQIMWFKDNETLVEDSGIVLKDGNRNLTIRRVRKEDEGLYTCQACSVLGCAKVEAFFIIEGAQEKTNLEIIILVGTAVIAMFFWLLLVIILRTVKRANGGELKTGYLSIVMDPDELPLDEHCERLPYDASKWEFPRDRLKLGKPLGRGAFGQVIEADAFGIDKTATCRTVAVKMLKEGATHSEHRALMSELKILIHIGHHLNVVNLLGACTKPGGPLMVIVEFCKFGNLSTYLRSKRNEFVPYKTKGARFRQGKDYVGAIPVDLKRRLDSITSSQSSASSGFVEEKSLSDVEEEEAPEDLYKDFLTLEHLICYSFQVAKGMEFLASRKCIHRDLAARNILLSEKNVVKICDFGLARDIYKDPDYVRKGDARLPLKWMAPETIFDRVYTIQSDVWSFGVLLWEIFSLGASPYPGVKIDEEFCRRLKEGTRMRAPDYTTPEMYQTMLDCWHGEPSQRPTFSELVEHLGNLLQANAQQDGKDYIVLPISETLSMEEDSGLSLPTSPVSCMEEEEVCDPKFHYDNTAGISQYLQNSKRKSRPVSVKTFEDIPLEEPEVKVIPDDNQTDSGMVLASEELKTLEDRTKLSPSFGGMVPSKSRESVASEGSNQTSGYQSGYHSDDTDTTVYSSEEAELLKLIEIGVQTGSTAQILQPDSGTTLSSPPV
Ephrin type-A receptor 4 (Homo sapiens), sequence (P54764 whole entry, the tested form may be a part): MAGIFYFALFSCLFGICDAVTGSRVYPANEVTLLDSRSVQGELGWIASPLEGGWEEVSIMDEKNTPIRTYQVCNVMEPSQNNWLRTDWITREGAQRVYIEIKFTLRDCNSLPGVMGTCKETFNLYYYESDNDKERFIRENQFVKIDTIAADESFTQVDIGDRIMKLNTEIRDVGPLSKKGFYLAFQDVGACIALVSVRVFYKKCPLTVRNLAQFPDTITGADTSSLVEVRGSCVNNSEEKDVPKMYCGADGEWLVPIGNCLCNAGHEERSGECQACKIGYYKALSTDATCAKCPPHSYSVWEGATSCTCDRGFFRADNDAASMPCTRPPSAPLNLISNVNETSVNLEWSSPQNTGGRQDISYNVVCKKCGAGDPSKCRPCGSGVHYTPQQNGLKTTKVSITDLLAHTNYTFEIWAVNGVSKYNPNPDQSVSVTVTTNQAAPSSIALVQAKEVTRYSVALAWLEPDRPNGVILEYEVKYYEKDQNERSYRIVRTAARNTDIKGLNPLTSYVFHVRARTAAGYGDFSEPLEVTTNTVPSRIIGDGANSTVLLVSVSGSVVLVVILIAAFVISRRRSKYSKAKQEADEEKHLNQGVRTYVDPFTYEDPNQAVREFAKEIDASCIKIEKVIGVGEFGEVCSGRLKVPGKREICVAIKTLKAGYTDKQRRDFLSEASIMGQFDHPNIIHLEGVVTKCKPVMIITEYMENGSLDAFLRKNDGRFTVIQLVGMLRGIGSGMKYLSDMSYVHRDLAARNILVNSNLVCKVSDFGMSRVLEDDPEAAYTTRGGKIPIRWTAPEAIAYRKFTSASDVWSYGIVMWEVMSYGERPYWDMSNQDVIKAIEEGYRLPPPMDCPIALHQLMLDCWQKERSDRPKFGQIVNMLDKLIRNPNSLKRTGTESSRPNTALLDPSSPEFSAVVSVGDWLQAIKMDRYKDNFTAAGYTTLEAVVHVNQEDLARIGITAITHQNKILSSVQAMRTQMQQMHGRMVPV

With `CCc1cc(Nc2nccc(-c3c(-c4ccc(OC)c(C(=O)Nc5c(F)cccc5F)c4)nc4ccccn34)n2)c(OC)cc1N1CCC(N2CCN(S(C)(=O)=O)CC2)CC1` the inhibition [1] was -10%, the inhibition [2] was 24% and the inhibition [3] was “inactive”. For the same compound, the IC50 (MHH-ES-1) was > 30 µM, the inhibition (Rattus norvegicus) was 0% and the Activity (MCF7) was “inactive”. The IC50 [4] was 0.488 µM, the IC50 (Aurora kinase B) was 4 µM and the inhibition at 3 µM [5] was 2%. For the same compound, the IC50 [6] was 0.061 µM, the inhibition in vivo at 10 mg/kg [7] was 95% and the Activity [8] was “Non-Toxic”. For the same compound, the IC50 (SK-OV-3) was > 20 µM, the IC50 [9] was 3.2 µM and the inhibition [10] was -10%. The IC50 [11] was > 10 µM, the IC50 at 72 h [12] was 0.068 µM and the IC50 (HN5) was > 20 µM. For the same compound, the Activity (NCI-H929) was 3%, the inhibition [13] was “inactive” and the inhibition in vivo at 30 mg/kg (HT-29) was 47%. For the same compound, the inhibition [14] was 1%, the IC50 [15] was 1.21 µM and the IC50 [16] was > 10 µM. The inhibition [17] was 0% and the IC50 (Focal adhesion kinase 1) was 0.362 µM.
